The results in this text go back to ChEMBL document CHEMBL1926589, “2-Anilinonicotinyl linked 2-aminobenzothiazoles and [1,2,4]triazolo[1,5-b] [1,2,4]benzothiadiazine conjugates as potential mitochondrial apoptotic inducers” (Bioorg Med Chem, 2011).

The structures appear in SMILES notation.

What all share (assay type): functional
What all share (settings): read-out: GI

The subject of one assay is IMR-32. The experiment in a line: Growth inhibition of human IMR32 cells at 10 uM by sulforhodamine B assay. The gist of the method: (§1)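 Single-dose 10 µM screen by sulforhodamine B assay, reported as percent inhibition of cell proliferation. Cells grown in medium with 10% heat-inactivated FBS at 37 °C, 5% CO2, and treated at about 70% confluence or in log phase. Compounds dissolved in DMSO; controls received vehicle (<0.5% v/v).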

The test system of a further assay is SK-N-SH. In words: Growth inhibition of human SK-N-SH cells at 10 uM by sulforhodamine B assay. The gist of the method:
as §1
On the technique in general: The SRB assay estimates cell density from bound dye.

The subject of another assay is SiHa. The experiment in a line: Growth inhibition of human SiHa cells at 10 uM by sulforhodamine B assay. In outline: as §1
A further assay deals with SW-620. The experiment in a line: Growth inhibition of human SW620 cells at 10 uM by sulforhodamine B assay. In outline: as §1
The subject of the next assay is HCT-15. The experiment in a line: Growth inhibition of human HCT15 cells at 10 uM by sulforhodamine B assay. In outline:
as §1

Assay [1] can be described thus: Growth inhibition of human 502713 cells at 10 uM by sulforhodamine B assay. In outline: as §1
The test system of a further assay is DU-145. In words: Growth inhibition of human DU145 cells at 10 uM by sulforhodamine B assay. The gist of the method:
as §1

A further assay concerns A549. The experiment in a line: Growth inhibition of human A549 cells at 10 uM by sulforhodamine B assay. The gist of the method:
as §1

Another assay concerns HEp-2. In words: Growth inhibition of human Hep2 cells at 10 uM by sulforhodamine B assay. In outline: as §1
Another assay concerns OVCAR-5. In words: Growth inhibition of human OVCAR5 cells at 10 uM by sulforhodamine B assay. The gist of the method:
as §1

On to `COc1ccc2nc(NC(=O)c3cccnc3Nc3ccc(F)cc3)sc2c1`, for which the inhibition of growth at 10 µM with IMR-32 stood at 2%; with SK-N-SH, 24%; in the assay with SiHa, 35%; in the assay with SW-620, 21%; with HCT-15 it was 0%; in assay [1], 2%. In addition, the inhibition of growth at 10 µM in the assay on DU-145 is 32%; with A549, 5%; with HEp-2 it was 32%; in the assay on OVCAR-5, 3%.
Regarding `COc1ccc2nc(NC(=O)c3cccnc3Nc3ccc(Cl)cc3Cl)sc2c1`, the inhibition of growth at 10 µM with IMR-32 was found to be 6%; with SK-N-SH it was 14%; with SiHa, 16%; with SW-620, 10%; in the assay with HCT-15 it was 24%; in assay [1] it was 4%. Moreover, the inhibition of growth at 10 µM was 17% in the assay on DU-145, 0% in the assay with A549, 17% in the assay on HEp-2 and 4% in the assay with OVCAR-5.
In the case of `CC(=O)O[C@H]1C(=O)[C@@]2(C)[C@H]([C@H](OC(=O)c3ccccc3)[C@]3(O)C[C@H](OC(=O)[C@H](O)[C@@H](NC(=O)c4ccccc4)c4ccccc4)C(C)=C1C3(C)C)[C@]1(OC(C)=O)CO[C@@H]1C[C@@H]2O` [PACLITAXEL], the inhibition of growth at 10 µM turned out to be 46% with IMR-32; 20% with SK-N-SH; 49% with SiHa; 73% with SW-620; 37% in the assay with HCT-15; 59% in assay [1]. Also, the inhibition of growth at 10 µM in the assay on DU-145 was 42%; with A549 it was 41%; in the assay with OVCAR-5 it was 51%.
For `COc1ccc2nc(NC(=O)c3cccnc3Nc3cc(F)c(F)c(F)c3)sc2c1`, the inhibition of growth at 10 µM was 55% in the assay with IMR-32; 47% in the assay on SK-N-SH; 63% with SiHa; 52% in the assay with SW-620; 21% with HCT-15; 43% in assay [1]. In addition, the inhibition of growth at 10 µM in the assay with DU-145 came out at 28%; with A549, 6%; in the assay with HEp-2 it was 7%; in the assay with OVCAR-5 it was 25%.
For `CN1c2ccccc2S(=O)(=O)n2nc(-c3cccnc3Nc3ccc(Cl)cc3)nc21`, the inhibition of growth at 10 µM in the assay with IMR-32 turned out to be 3%; in the assay with SK-N-SH it was 3%; in the assay on SiHa, 13%; in the assay on SW-620, 34%; with HCT-15, 0%; in assay [1], 28%. The inhibition of growth at 10 µM in the assay on DU-145 worked out at 9%; with A549, 28%; with HEp-2 it was 0%; with OVCAR-5, 10%.
As for `CN1c2ccccc2S(=O)(=O)n2nc(-c3cccnc3Nc3ccccc3)nc21`, the inhibition of growth at 10 µM in the assay with IMR-32 amounted to 0%; in the assay with SK-N-SH, 0%; in the assay on SiHa, 0%; in the assay with SW-620, 32%; with HCT-15, 0%; in assay [1], 30%. Also, the inhibition of growth at 10 µM worked out at 8% in the assay with DU-145, 39% in the assay on A549, 0% with HEp-2 and 15% in the assay with OVCAR-5.
With `COc1ccc2nc(NC(=O)c3cccnc3Nc3ccccc3)sc2c1`, the inhibition of growth at 10 µM with IMR-32 came out at 26%; in the assay with SK-N-SH, 26%; in the assay on SiHa it was 63%; with SW-620, 29%; with HCT-15, 0%; in assay [1], 11%. Also, the inhibition of growth at 10 µM in the assay on DU-145 came out at 25%; with A549 it was 9%; in the assay on HEp-2, 33%; with OVCAR-5, 6%.
Turning to `CN1c2ccccc2S(=O)(=O)n2nc(-c3cccnc3Nc3cc(F)c(F)c(F)c3)nc21`, the inhibition of growth at 10 µM in the assay with IMR-32 amounted to 28%; in the assay with SK-N-SH, 18%; in the assay with SiHa, 15%; in the assay with SW-620, 34%; in the assay with HCT-15, 9%; in assay [1], 26%. The inhibition of growth at 10 µM amounted to 13% with DU-145, 14% in the assay with A549, 0% in the assay with HEp-2 and 8% in the assay on OVCAR-5.
Consider `O=S1(=O)c2ccccc2N(c2ccccc2)c2nc(-c3cccnc3Nc3ccccc3)nn21`, for which the inhibition of growth at 10 µM came to 56% in the assay with IMR-32; 20% in the assay on SK-N-SH; 23% with SiHa; 23% in the assay on SW-620; 0% in the assay on HCT-15; 21% in [1]. For the same compound, the inhibition of growth at 10 µM in the assay with DU-145 turned out to be 10%; in the assay on A549, 0%; in the assay with HEp-2 it was 0%; in the assay with OVCAR-5, 3%.
In the case of `COc1ccc(Nc2ncccc2-c2nc3n(n2)S(=O)(=O)c2ccccc2N3C)cc1`, the inhibition of growth at 10 µM with IMR-32 stood at 15%; in the assay with SK-N-SH it was 20%; in the assay on SiHa, 11%; with SW-620, 24%; in the assay on HCT-15 it was 0%; in [1], 13%. Moreover, the inhibition of growth at 10 µM in the assay on DU-145 turned out to be 8%; in the assay with A549, 70%; in the assay on HEp-2, 13%; in the assay with OVCAR-5 it was 4%.
Regarding `O=C(Nc1nc2ccc([N+](=O)[O-])cc2s1)c1cccnc1Nc1ccc(F)c(Cl)c1`, the inhibition of growth at 10 µM was determined as 3% in the assay with IMR-32; 3% in the assay with SK-N-SH; 13% in the assay with SiHa; 34% with SW-620; 0% in the assay with HCT-15; 28% in assay [1]. The inhibition of growth at 10 µM came to 9% with DU-145, 78% in the assay on A549, 61% in the assay on HEp-2 and 3% in the assay with OVCAR-5.
In the case of `O=S1(=O)c2ccccc2N(c2ccccc2)c2nc(-c3cccnc3Nc3ccc(Cl)cc3)nn21`, the inhibition of growth at 10 µM in the assay with IMR-32 was 31%; with SK-N-SH, 27%; in the assay with SiHa it was 30%; in the assay with SW-620, 68%; in the assay with HCT-15, 0%; in assay [1], 18%. Moreover, the inhibition of growth at 10 µM with DU-145 is 6%; in the assay on A549, 46%; in the assay on HEp-2, 57%; in the assay on OVCAR-5, 1%.
`O=c1[nH]cc(F)c(=O)[nH]1` [FLUOROURACIL]: the inhibition of growth at 10 µM with IMR-32 amounted to 71%; in the assay with SK-N-SH, 7%; with SiHa, 44%; with SW-620, 76%; in the assay with HCT-15 it was 44%; in assay [1], 21%. The inhibition of growth at 10 µM in the assay with OVCAR-5 stood at 22%.
